According to ChEMBL document CHEMBL4610117 (J Med Chem, 2020):
The source made the active and inactive calls. No cut-off for these calls is given here.

Assays:
SU-DHL-8 [1] = assay: Antiproliferative activity against human SUDHL8 cells assessed as reduction in cell viability measured after 4 days by celltiter-glo luminescent assay; format: functional, cell-based; details: SU-DHL-8, 96 h
[2] = Clearance in human hepatocytes at 1 uM measured after 2 to 90 mins by LC-MS/MS analysis; format: ADME, cell-based, Hepatocyte
[3] = Clearance in Han-Wistar rat hepatocytes at 1 uM measured after 2 to 90 mins by LC-MS/MS analysis; format: ADME, cell-based, Hepatocyte
[4] = Clearance in rat liver microsomes at 1 uM measured after 2 to 60 mins in presence of NADP by LC-MS/MS analysis; format: ADME, Microsome
[5] = Volume of distribution at steady state in Wistar rat at 0.3 to 0.5 mg/kg, iv administered as bolus dose by LC-MS/MS analysis; format: ADME, organism-based; details: in vivo, read-out: Vdss
[6] = Apparent half life in Wistar rat at 0.3 to 0.5 mg/kg, iv administered as bolus dose by LC-MS/MS analysis; format: ADME, organism-based; details: in vivo, read-out: t1/2(app) (converted)
[7] = Oral bioavailability in Wistar rat at 0.6 to 1 mg/kg by LC-MS/MS analysis; format: ADME, organism-based; details: in vivo
[8] = Inhibition of PI3K/AKT/mTOR signaling pathway in human MCF7 cells assessed as reduction in AKT phosphorylation at Ser473 residues measured after 30 mins by HTRF assay; details: MCF7, 0.5 h
[9] = biological target: DNA-dependent protein kinase catalytic subunit (Homo sapiens, UniProt P78527); assay: Inhibition of DNA-PK (unknown origin)
[10] = biological target: Serine-protein kinase ATM (Homo sapiens, UniProt Q13315); assay: Inhibition of N-terminally FLAG-tagged recombinant full-length ATM (unknown origin) expressed in […] cells using biotin-PEG2-SVEPPLSQETFSD as substrate preincubated for 15 mins followed by substrate addition and measured after 90 mins by TR-FRET assay
Outline: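 Full-length N-terminal FLAG ATM from HEK293-6E, anti-FLAG purified, typically 15 nM. Compound was pre-bound 15 min at 22 °C in HEPES pH 7.0 buffer with MgCl2, KCl, DTT, BSA and Igepal. The reaction ran with 10 μM ATP and 1 μM peptide (final) for 90 min at 22 °C and was stopped with EDTA, streptavidin-XL665 and Eu anti-phospho-p53(Ser15). […] 11 concentrations, 20 μM–0.07 nM, in duplicate.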

[11] = biological target: Phosphatidylinositol 4,5-bisphosphate 3-kinase catalytic subunit beta isoform (Homo sapiens, UniProt P42338); assay: Inhibition of PI3Kbeta (unknown origin)
Chain of Phosphatidylinositol 4,5-bisphosphate 3-kinase catalytic subunit beta isoform (P42338 whole entry, the tested form may be a part, canonical isoform): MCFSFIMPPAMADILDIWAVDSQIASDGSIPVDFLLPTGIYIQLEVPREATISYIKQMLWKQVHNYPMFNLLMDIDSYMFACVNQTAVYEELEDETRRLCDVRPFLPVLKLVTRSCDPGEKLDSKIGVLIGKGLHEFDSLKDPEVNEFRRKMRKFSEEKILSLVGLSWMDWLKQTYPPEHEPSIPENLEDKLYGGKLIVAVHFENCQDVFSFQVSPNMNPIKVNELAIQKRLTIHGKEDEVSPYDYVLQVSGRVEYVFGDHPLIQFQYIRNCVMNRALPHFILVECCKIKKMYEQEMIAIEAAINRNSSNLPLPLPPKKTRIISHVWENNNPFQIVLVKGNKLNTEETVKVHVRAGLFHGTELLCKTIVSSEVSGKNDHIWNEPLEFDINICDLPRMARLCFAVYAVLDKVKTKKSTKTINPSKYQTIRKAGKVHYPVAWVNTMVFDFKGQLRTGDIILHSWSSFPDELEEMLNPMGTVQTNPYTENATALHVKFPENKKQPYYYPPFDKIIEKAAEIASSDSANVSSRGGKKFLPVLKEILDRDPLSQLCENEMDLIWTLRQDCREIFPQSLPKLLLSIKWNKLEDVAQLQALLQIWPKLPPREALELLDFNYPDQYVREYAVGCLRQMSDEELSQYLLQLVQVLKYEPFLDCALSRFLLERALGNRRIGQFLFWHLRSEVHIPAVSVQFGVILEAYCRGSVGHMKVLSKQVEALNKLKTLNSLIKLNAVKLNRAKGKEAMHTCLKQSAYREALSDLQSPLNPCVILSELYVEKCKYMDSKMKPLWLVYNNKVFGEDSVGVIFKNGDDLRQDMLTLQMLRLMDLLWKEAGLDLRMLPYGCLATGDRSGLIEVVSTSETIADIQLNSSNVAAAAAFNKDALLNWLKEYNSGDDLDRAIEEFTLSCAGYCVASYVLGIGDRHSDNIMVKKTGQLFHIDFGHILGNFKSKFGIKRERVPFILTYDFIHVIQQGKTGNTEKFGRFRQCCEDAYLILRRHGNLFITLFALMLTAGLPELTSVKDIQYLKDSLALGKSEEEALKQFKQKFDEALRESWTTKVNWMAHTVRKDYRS

[12] = biological target: Serine/threonine-protein kinase mTOR (Homo sapiens, UniProt P42345); assay: Binding affinity to wild-type human partial length mTOR (L1382 to W2549 residues) expressed in mammalian expression system by Kinomescan method
[13] = biological target: Serine/threonine-protein kinase RIO2 (Homo sapiens, UniProt Q9BVS4); assay: Binding affinity to wild-type human partial length RIOK2 (M1 to D313 residues) expressed in mammalian expression system by Kinomescan method
Chain of Serine/threonine-protein kinase RIO2 (Q9BVS4 whole entry, the tested form may be a part): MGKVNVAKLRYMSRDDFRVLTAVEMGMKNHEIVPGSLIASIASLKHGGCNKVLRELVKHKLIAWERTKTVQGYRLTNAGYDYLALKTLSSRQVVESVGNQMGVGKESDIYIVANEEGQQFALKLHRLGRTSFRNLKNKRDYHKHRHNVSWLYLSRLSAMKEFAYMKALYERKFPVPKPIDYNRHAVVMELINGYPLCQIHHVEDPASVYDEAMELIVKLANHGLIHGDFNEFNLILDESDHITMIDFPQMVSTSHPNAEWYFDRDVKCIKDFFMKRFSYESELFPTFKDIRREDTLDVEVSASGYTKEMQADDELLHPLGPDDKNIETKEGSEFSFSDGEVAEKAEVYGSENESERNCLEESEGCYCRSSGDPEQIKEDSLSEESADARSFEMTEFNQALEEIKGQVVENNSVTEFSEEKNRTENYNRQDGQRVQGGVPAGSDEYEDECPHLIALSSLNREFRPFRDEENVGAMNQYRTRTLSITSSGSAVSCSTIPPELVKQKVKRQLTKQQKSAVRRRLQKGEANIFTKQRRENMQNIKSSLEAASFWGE

[14] = Maximum oral bioavailability in mouse liver microsomes based well stirred liver model at 1 uM measured after 2 to 60 mins in presence of NADP by LC-MS/MS analysis; format: ADME, Microsome; details: read-out: Fmax
[15] = Maximum oral bioavailability in dog liver microsomes based well stirred liver model at 1 uM measured after 2 to 60 mins in presence of NADP by LC-MS/MS analysis; format: ADME, Canis lupus familiaris, Microsome; details: read-out: Fmax
[16] = Protein binding in rat plasma assessed as unbound fraction at 3 uM measured after 7 hrs by LC-MS/MS analysis; format: ADME, cell-free
[17] = Clearance in NMRI mouse at 0.3 to 0.5 mg/kg, iv administered as bolus dose by LC-MS/MS analysis; format: ADME, organism-based; details: in vivo
[18] = Volume of distribution at steady state in NMRI mouse at 0.3 to 0.5 mg/kg, iv administered as bolus dose by LC-MS/MS analysis; format: ADME, organism-based; details: in vivo
[19] = Volume of distribution at steady state in Beagle dog at 0.3 to 0.5 mg/kg, iv administered as bolus dose by LC-MS/MS analysis; format: ADME, organism-based, Canis lupus familiaris; details: in vivo, read-out: Vdss
[20] = Apparent half life in NMRI mouse at 0.3 to 0.5 mg/kg, iv administered as bolus dose by LC-MS/MS analysis; format: ADME, organism-based; details: in vivo
[21] = Apparent half life in Beagle dog at 0.3 to 0.5 mg/kg, iv administered as bolus dose by LC-MS/MS analysis; format: ADME, organism-based, Canis lupus familiaris; details: in vivo, read-out: t1/2(app) (converted)
[22] = Oral bioavailability in Beagle dog at 0.6 to 1 mg/kg by LC-MS/MS analysis; format: ADME, organism-based, Canis lupus familiaris; details: in vivo
SU-DHL-8 [23] = assay: Antitumor activity against human SUDHL8 cells harboring ATM K1964E mutant xenografted in CB-17 mouse assessed as tumor growth at 50 mg/kg, po bid dosed every 3 days followed by 4 days interval relative to control; format: functional
Outline: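 SU-DHL-8 (ATM K1964E) GCB-DLBCL cell line-derived xenograft in female C.B-17 SCID mice, n = 9/group. Oral dosing at 50 mg/kg b.i.d. on an intermittent schedule of 3 days on/4 days off. Treatment-to-control (T/C) ratio versus vehicle.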

[24] = biological target: T1, Serine/threonine-protein kinase ATR (Homo sapiens, UniProt Q13535); assay: In vivo inhibition of ATR in human SUDHL8 cells harboring ATM K1964E mutant xenografted CB-17 mouse assessed as reduction in ATR phosphorylation at 50 mg/kg, po bid dosed every 3 days followed by 4 days interval; format: functional, organism-based
T1 sequence (Q13535 whole entry, looked up): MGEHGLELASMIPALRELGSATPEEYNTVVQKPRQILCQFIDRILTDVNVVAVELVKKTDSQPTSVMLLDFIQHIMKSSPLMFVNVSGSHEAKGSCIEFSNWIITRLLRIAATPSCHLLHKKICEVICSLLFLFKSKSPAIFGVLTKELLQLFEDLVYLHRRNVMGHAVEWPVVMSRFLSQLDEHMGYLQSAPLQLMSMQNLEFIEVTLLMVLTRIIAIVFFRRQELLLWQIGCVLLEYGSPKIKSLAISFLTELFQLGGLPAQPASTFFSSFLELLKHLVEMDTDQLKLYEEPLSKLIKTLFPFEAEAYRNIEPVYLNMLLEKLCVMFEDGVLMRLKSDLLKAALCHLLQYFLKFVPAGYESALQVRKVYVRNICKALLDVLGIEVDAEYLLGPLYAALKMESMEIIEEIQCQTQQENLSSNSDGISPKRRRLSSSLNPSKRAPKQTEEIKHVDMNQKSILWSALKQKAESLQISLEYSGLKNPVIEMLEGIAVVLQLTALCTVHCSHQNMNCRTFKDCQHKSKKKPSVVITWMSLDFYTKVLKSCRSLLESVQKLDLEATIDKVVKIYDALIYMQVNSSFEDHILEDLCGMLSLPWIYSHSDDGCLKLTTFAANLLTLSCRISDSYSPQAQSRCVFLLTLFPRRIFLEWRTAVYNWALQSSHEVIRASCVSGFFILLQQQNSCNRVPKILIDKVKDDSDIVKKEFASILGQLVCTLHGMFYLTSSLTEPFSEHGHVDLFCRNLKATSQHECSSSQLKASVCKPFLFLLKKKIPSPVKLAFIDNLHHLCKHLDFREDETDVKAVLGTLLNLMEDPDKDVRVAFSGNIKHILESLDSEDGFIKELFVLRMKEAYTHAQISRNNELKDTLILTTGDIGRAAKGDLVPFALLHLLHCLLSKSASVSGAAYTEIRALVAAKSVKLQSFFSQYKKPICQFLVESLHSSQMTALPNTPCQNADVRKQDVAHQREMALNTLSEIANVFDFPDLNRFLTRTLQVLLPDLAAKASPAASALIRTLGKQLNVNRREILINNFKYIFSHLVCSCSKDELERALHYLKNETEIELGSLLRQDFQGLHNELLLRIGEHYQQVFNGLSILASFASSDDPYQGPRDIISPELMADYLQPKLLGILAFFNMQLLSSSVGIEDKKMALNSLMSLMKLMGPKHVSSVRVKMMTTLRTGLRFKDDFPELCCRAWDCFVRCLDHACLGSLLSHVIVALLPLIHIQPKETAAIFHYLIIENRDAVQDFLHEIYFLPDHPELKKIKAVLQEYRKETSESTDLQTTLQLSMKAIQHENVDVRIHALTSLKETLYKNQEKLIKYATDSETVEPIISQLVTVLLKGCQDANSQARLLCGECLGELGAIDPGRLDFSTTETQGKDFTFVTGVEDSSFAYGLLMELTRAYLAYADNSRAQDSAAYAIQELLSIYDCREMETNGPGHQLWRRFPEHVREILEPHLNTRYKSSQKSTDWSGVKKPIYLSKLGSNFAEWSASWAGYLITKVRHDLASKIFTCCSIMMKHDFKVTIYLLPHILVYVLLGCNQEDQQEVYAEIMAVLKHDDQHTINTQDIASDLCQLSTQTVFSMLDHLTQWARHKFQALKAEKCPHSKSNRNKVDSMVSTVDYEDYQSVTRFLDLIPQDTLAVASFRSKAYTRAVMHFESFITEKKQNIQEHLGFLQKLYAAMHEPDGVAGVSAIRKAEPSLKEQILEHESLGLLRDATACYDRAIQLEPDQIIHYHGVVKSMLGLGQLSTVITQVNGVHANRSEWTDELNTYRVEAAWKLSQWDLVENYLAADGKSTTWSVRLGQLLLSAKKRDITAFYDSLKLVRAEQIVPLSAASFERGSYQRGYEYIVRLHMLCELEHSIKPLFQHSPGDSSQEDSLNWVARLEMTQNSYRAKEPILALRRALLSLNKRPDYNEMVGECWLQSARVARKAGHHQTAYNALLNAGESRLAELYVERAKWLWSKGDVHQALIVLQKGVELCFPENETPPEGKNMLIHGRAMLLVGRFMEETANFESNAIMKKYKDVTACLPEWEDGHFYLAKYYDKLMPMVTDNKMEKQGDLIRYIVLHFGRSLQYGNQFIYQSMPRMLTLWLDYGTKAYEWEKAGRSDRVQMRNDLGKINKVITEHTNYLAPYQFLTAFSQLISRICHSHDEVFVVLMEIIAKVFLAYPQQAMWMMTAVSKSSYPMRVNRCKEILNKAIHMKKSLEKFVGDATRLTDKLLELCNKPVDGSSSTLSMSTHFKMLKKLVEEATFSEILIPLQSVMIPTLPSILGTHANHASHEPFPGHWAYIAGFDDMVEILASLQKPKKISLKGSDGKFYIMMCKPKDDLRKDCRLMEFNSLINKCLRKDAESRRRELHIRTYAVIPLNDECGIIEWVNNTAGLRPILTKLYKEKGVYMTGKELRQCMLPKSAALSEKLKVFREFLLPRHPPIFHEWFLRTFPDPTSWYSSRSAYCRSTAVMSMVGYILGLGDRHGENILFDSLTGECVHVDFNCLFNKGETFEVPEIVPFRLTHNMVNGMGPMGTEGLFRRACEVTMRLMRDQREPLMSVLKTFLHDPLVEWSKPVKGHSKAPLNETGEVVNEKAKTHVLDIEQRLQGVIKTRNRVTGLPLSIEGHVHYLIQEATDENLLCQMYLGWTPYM

[25] = biological target: T1, Serine/threonine-protein kinase ATR; assay: In vivo inhibition of ATR in human SUDHL8 cells harboring ATM K1964E mutant xenografted CB-17 mouse assessed as change in pH2AX level at 50 mg/kg, po bid dosed every 3 days followed by 4 days interval; format: functional, organism-based
[26] = Antitumor activity against human CR5038 cells xenografted in NOD/SCID mouse assessed as tumor growth at 20 mg/kg, po qd dosed every 2 days followed by 5 days interval for 2 weeks and subsequent dosing at 10 mg/kg in presence of carboplatin relative to control; format: functional
Outline: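 CR5038 human CRC PDX in NOD/SCID mice, n = 10/group. Oral dosing q.d. at 20 mg/kg, reduced to 10 mg/kg from day 14, 2 days on/5 days off. Combined with carboplatin 40 mg/kg i.p. once weekly (1 day on/6 days off). T/C ratio reported versus vehicle and the monotherapies; body weight was monitored.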

[27] = Toxicity in NOD/SCID mouse xenografted with human CR5038 cells assessed as body weight loss at 20 mg/kg, po qd dosed every 2 days followed by 5 days interval measured on day 11 to 14 and 28 to 31 in presence of carboplatin relative to control; format: organism-based; details: in vivo
[28] = Toxicity in NOD/SCID mouse xenografted with human CR5038 cells assessed as body weight loss at 20 mg/kg, po qd dosed every 2 days followed by 5 days for 2 weeks and subsequent dosing at 10 mg/kg interval measured on day 11 to 14 and 28 to 31 in presence of carboplatin relative to control; format: organism-based; details: in vivo
[29] = Toxicity in nude mouse xenografted with human SUM149 cells assessed as body weight loss at 20 mg/kg, po bid dosed every 3 days followed by 4 days interval in presence of olaparib relative to control; format: organism-based, SUM149PT; details: in vivo

For `C[C@@H]1COCCN1c1cc(-c2ccnn2C)c2ccnc(-c3ccn[nH]3)c2n1` [ELIMUSERTIB], the IC50 (SU-DHL-8 [1]) was 9 nM, the CLH [2] was 6.83 mL/min/kg and the CLH [3] was 12.3 mL/min/kg. The CLH [4] was 8.67 mL/min/kg, the Vd [5] was 1.7 L/kg and the half-life [6] was 1.3 h. It also gave a bioavailability [7] of 87%, an IC50 [8] of 35 nM and an IC50 [9] of 332 nM. It also gave an IC50 [10] of 1420 nM, an IC50 [11] of 3270 nM and a Kd [12] of 24 nM. It also gave a Kd [13] of 660 nM, a Fh at 1 µM [14] of 44% and a Fh at 1 µM [15] of 54%. The fraction unbound at 7 h, 3 µM [16] was 0.17, the CL [17] was 58.3 mL/min/kg and the Vdss [18] was 8.8 L/kg. For the same compound, the Vd [19] was 1 L/kg, the “t1/2(app)” value [20] was 0.17 h and the half-life [21] was 1 h. The bioavailability [22] was 51%, the T/C (SU-DHL-8 [23]) was -0.03 and the inhibition [24] was “Active”. The inhibition [25] was “Active”, the T/C [26] was 0.34 and the Activity [27] was 11 to 15%. The Activity [28] was under 10% and the Activity [29] was under 10%.
